ChEMBL document CHEMBL1141843, “Sesquiterpene esters from Celastrus orbiculatus and their structure-activity relationship on the modulation of multidrug resistance” (J Nat Prod, 1999)

How the values were obtained:
[1] = Cytotoxicity against human KB31 cells after 48 hrs by SRB method; assay type: functional, cell-based; conditions: KB 3-1, 48 h
How it was run: (§1)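 KB-3-1 and KB-V1 cells grown in DMEM with 2 mM L-glutamine and 10% heat-inactivated FCS at 37 °C, 5% CO2. KB-V1 kept under VLB. 2.5-5.0×10^3 cells/well seeded in 5% FCS medium, attached overnight, then exposed to compound for 48 h. Vehicle was DMSO or MeOH, final <0.5%. Read by SRB: TCA fixation, 0.4% SRB stain, Tris solubilization, absorbance at 570 nm. Mean ± S.D. of two experiments.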

[2] = Cytotoxicity against vinblastine resistant human KBV1 cells after 48 hrs by SRB method; assay type: functional, cell-based; conditions: KB-V1, 48 h; how it was run: as §1
[3] = Cytotoxicity against vinblastine resistant human KBV1 cells after 48 hrs in presence of 100 nM vinblastine by SRB method; assay type: functional, cell-based; conditions: KB-V1, 48 h; how it was run: as §1
KB-V1 [4] = assay: Reversal of P-glycoprotein-mediated multidrug resistance assessed as ratio of IC50 for human KB-V1 cells to IC50 for human KB-V1 cells in presence of 100 nM vinblastine; assay type: cell-based
How it was run: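 KB-V1 cells given compound alone or with 100 nM vinblastine for 48 h. Growth read by SRB at 570 nm and IC50 taken against vehicle controls. Enhancement factor = IC50 in KB-V1 without VLB / IC50 with VLB. Mean ± S.D. of two experiments.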

KB-V1 [5] = assay: Reversal of P-glycoprotein-mediated multidrug resistance assessed as ratio of taxol IC50 for drug-resistant human KB-V1 cells to taxol IC50 for human drug-sensitive KB-3-1 cells at 10 uM after 48 hrs by SRB method; assay type: cell-based
How it was run: (§2)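 KB-3-1 and resistant KB-V1 cells seeded overnight, then treated for 48 h with a concentration range of adriamycin, vinblastine or taxol plus 10 μM modulator. Growth read by SRB at 570 nm and IC50 taken against vehicle controls. Relative resistance = IC50 in KB-V1 / IC50 in KB-3-1.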

KB-V1 [6] = assay: Reversal of P-glycoprotein-mediated multidrug resistance assessed as ratio of adriamycin IC50 for drug-resistant human KB-V1 cells to adriamycin IC50 for human drug-sensitive KB-3-1 cells at 10 uM after 48 hrs by SRB method; assay type: cell-based; how it was run: as §2
KB-V1 [7] = assay: Reversal of P-glycoprotein-mediated multidrug resistance assessed as ratio of vinblastine IC50 for drug-resistant human KB-V1 cells to vinblastine IC50 for human drug-sensitive KB-3-1 cells at 10 uM after 48 hrs by SRB method; assay type: cell-based; how it was run: as §2

Compound	IC50 [1] [µM]	IC50 [2] [µM]	IC50 [3] [µM]	Ratio IC50 (KB-V1 [4])	Ratio IC50 (KB-V1 [5])	Ratio IC50 (KB-V1 [6])	Ratio IC50 (KB-V1 [7])
CC(=O)O[C@H]1CC[C@@H](C)[C@]23OC(C)(C)[C@H](C[C@H](OC(=O)c4ccco4)[C@]12C)[C@H]3OC(=O)c1ccco1 [ORBICULIN D]	16.8	17.8	1.2	14.8	–	–	–
CC(=O)O[C@H]1C[C@@H](C)[C@]23OC(C)(C)[C@H](C[C@H](OC(=O)c4ccccc4)[C@]2(C)[C@H]1OC(C)=O)[C@H]3OC(C)=O	41.3	34.8	0.4	87	3.7	8.3	2.3
CC(=O)OC[C@@]12[C@@H](OC(C)=O)CC[C@@H](C)[C@]13OC(C)(C)[C@H](C[C@@H]2OC(=O)c1ccccc1)[C@H]3OC(C)=O	85.3	79.4	1	79.4	10	5.5	12.9
CC(=O)OC[C@]12[C@@H](OC(=O)c3ccccc3)C[C@@H]3[C@@H](OC(C)=O)[C@]1(OC3(C)C)[C@H](C)C[C@H](OC(=O)c1ccccc1)[C@@H]2OC(C)=O	27.3	28.6	0.5	57.2	3.9	1.4	2.7
CC(=O)O[C@H]1[C@@H](OC(=O)c2ccco2)C[C@@H](C)[C@]23OC(C)(C)[C@H](C[C@H](OC(=O)c4ccccc4)[C@]12C)[C@H]3OC(=O)c1ccco1 [ORBICULIN F]	32.4	39.3	1.1	35.7	11	4.4	8.9
CC(=O)O[C@H]1CC[C@@H](C)[C@]23OC(C)(C)[C@H](C[C@H](OC(=O)c4ccco4)[C@]12C)[C@H]3OC(=O)c1ccccc1 [ORBICULIN C]	8.6	9.6	1	9.6	–	–	–
CC(=O)O[C@H]1[C@@H](OC(=O)c2ccccc2)C[C@@H](C)[C@]23OC(C)(C)[C@H](C[C@H](OC(=O)c4ccccc4)[C@]12C)[C@H]3OC(=O)c1ccccc1 [ORBICULIN G]	26.4	28.6	4.8	5.9	143	153	168
CC(=O)O[C@H]1C[C@@H](C)[C@]23OC(C)(C)[C@H](C[C@H](OC(=O)c4ccccc4)[C@]2(C)[C@H]1OC(C)=O)[C@H]3OC(=O)c1ccco1 [ORBICULIN E]	28.3	33.1	0.5	66.2	2.6	1.8	1.6
CC(=O)O[C@H]1CC[C@@H](C)[C@]23OC(C)(C)[C@H](C[C@H](OC(=O)c4ccccc4)[C@]12C)[C@H]3OC(=O)c1ccco1 [ORBICULIN B]	268	246	19.6	12.5	–	–	–
CC(=O)O[C@H]1CC[C@@H](C)[C@]23OC(C)(C)[C@H](C[C@H](OC(=O)c4ccccc4)[C@]12C)[C@H]3OC(=O)c1ccccc1	10.5	12.3	1.9	6.4	–	–	–
CC(=O)O[C@H]1C[C@@H](C)[C@]23OC(C)(C)[C@H](C[C@H](OC(=O)c4ccccc4)[C@]2(C)[C@H]1OC(C)=O)[C@H]3OC(=O)c1ccccc1 [ORBICULIN A]	31.6	32	0.4	80	1.2	3	0.9
